Rows were chosen to be rich in hits. Some 2% of all compounds tested hit in one or more screens of this group.
HSP90 inh: HSP90 refolding inhibition in rabbit reticulocyte lysate; AID 1789; luciferase refolding luminescence, 3 h; inhibition, % at 5.6 µM; 290,000 tested, 0.91% active;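 active = inhibition above the screen-wide mean plus 3 SD, computed separately per campaign, cut at about 16% in these data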;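 also: 0% = DMSO wells and 100% = 60 µM geldanamycin wells; inhibitors lower the luminescence because luciferase stays unfolded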
PPC-1+TRAIL kill: compounds killing PPC-1 cancer cells with TRAIL present (potentiator screen, no TRAIL-free arm); PPC-1 cells + TRAIL, ATPLite viability luminescence; cell killing (% activity), % at 4 µM or 5 µM; 220,000 tested, 0.41% active; AID 1443;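 active = cell killing above 50% in the first pass at 4 µM, then a duplicate retest at 5 µM averaging 50% or more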;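 also: plate controls were cells with TRAIL plus DMSO for no effect and medium-only wells lacking cells for full effect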
TRAIL sens C8: sensitizes caspase-8 expressing cells to TRAIL. 360,000 tested, 1% active. NB7+C8 cells + TRAIL, ATPlite viability luminescence. inhibition (viability loss, TRAIL sensitization), % at 10 µM;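 active = compounds causing at least 50% loss of cell viability in the single-dose screen, relative to plate controls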
FLuc act counter: affects firefly luciferase, flagging false hits in luciferase stimulation screens | P08659 | ATPlite luciferase biochemical, luminescence, 10 min; 0 = ATP-free wells, 1 = DMSO control | activation factor at 10 µM | 200,000 tested, under 10 active | AID 1027;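 active = luciferase activation factor, scaled between plate controls, of at least 2 with compound at 10 µM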
Target sequence (P08659 whole entry, looked up): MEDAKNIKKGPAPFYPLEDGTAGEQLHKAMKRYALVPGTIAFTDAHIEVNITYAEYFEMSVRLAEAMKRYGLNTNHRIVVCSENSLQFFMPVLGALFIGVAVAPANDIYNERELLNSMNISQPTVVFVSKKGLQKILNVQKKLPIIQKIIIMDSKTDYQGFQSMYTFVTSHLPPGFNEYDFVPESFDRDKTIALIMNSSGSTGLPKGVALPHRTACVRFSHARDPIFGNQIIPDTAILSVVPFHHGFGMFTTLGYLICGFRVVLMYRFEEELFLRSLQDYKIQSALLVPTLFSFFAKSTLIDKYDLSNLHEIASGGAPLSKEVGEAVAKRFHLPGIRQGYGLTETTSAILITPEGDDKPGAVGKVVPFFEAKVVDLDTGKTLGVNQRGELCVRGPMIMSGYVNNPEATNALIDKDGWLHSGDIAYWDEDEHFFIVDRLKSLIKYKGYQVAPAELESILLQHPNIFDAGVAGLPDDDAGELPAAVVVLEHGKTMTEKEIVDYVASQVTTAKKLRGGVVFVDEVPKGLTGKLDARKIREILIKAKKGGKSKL
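Assay system – cell-free luciferase reagent · Medium – PBS-based ATP solution · Dosing – test compounds dosed from 2 mM stocks in 100% DMSO · Timing – 10 min, room temperature · Technique – light output (luminescence) · Measure – luminescence gain marking luciferase activators · Controls – No-ATP low control, compound-free enzyme-plus-ATP high control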
FLuc inhib CS: counter-screen for luciferase assay inhibitors: firefly luciferase inhibition; ATPLite firefly luciferase biochemical luminescence, 10 min; inhibition, % at 10 µM; 200,000 tested, 1.5% active; P08659;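 active = inhibition above about 50% when tested at 10 µM, limit read from the data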
* hit, by the source's call; · = no result shown.

SMILES | HSP90 inh | PPC-1+TRAIL kill | TRAIL sens C8 | FLuc act counter | FLuc inhib CS
O=C(O)c1cccc(N/N=C/c2ccc(F)c(F)c2)c1 | 6.7 | 20.3 | -0.8 | 0.9 | 11.5
O=C(Nc1ccc([N+](=O)[O-])cc1Cl)c1cc(Cl)ccc1O | · | · | 80.3* | · | ·
Cc1nn(C)c(Cl)c1S(=O)(=O)N1CCC(CO)(CCc2ccccc2)CC1 | -0.3 | 4.8 | -6.0 | 1 | -3.9
COc1cccc(-c2cnc(C(O)c3ccc(Cl)c(F)c3)[nH]2)c1 (stereo not drawn) | · | · | -18.1 | · | ·
O=C(Nc1ccc2nc3ccccc3nc2c1)c1ccccc1 | -0.4 | 11.3 | 56.6* | 0.3 | 66.0*
COc1ccc(-c2cc(=O)c3ccc(O)cc3o2)cc1 | · | · | 32.5 | · | ·
Cc1ccc(S(=O)(=O)Nc2c(Cl)c(Cl)c(O)c3ccccc23)cc1 | 0.7 | · | · | · | ·
COc1cc(OC)cc(C(=O)O/N=C(\N)c2cccc(C)c2)c1 | -0.8 | · | 31.7 | · | ·
CN1CCN(CC(=O)Nc2ccc([N+](=O)[O-])cc2Br)CC1 | -1.0 | 19.2 | 2.9 | 1.1 | -8.0
CCc1ccc(Nc2nnc(SCC(=O)c3c(N)n(C4CC4)c(=O)[nH]c3=O)s2)cc1 | · | · | 60.8* | · | ·
CCC(=O)N1CCN(c2ccc(NC(=O)c3ccc([N+](=O)[O-])o3)cc2Cl)CC1 | 5.2 | 30.8 | 70.0* | 1 | -4.5
COc1ccccc1NC(=O)CSc1ccc(-c2ccc(-n3ccnc3)cc2)nn1 | · | · | 51.2* | · | ·
Brc1csc(/C=N/Nc2nc3ccccc3s2)c1 | -1.2 | 28.6 | 34.7 | 0.5 | 53.7*
CS(=O)(=O)c1ccc2nc(NC(=O)c3cccc([N+](=O)[O-])c3)sc2c1 | -1.8 | · | 62.1* | · | ·
OC(CCc1cccc(Cl)c1)c1cccs1 (stereo not drawn) | 2.3 | · | 4.1 | · | ·
Cc1ccc(SCC(=O)NC(=O)Nc2ccc3c(c2)OCCO3)cc1C | -4.4 | 13.2 | -2.1 | 1.1 | -6.1
O=C(Nc1ccc2c(c1)OCCO2)c1cccc(C(=O)Nc2ccc3c(c2)OCCO3)c1 | -2.5 | · | 15.9 | · | ·
O=C(COC(=O)c1ccc(=O)[nH]c1)Nc1cccc(S(=O)(=O)N2CCOCC2)c1 | 4.1 | 0.8 | 4.5 | · | ·
CC1CCCC(NC(=S)Nc2cccc(S(=O)(=O)N(C)C)c2)C1C (stereo not drawn) | -0.6 | 17.9 | -11.0 | 1 | -2.4
CSCC[C@@H](CO)NC(=O)[C@H]1O[C@@H](n2ccc(=O)[nH]c2=O)[C@H](O)[C@@H]1O | · | · | 8.9 | · | ·
CCc1nnc(NC(=O)CSc2ccc(-c3ccc(-n4cccn4)cc3)nn2)s1 | · | · | 77.3* | · | ·
COc1ccc(C2N=C(N)N=C(N)N2c2ccc(C)cc2)cc1 (stereo not drawn) | 0.4 | 1.0 | -10.1 | 1 | -2.9
Cc1c(C(=O)O)cnc2cc(-c3ccc(Cl)cc3)nn12 | -5.5 | 3.8 | 33.9 | 0.4 | 56.4*
Cc1ccc(/C=N/Nc2ccc(C(=O)O)cc2)s1 | 78.9* | 18.6 | 1.1 | 0.5 | 48.2
Cn1c(=O)n(CCc2ccccc2)c(=O)c2c1nc1n2CCCN1CCc1ccccc1 | -0.9 | 7.9 | 44.7* | 1 | -2.3
SMILES | HSP90 inh | PPC-1+TRAIL kill | TRAIL sens C8 | FLuc act counter | FLuc inhib CS
CCOC(=O)Cc1csc(NC(=O)/C=C/c2ccc(Cl)cc2)n1 | -2.2 | 13.7 | 55.4* | · | ·
Cc1ccccc1OCC(=O)Nc1cccc(N(C)S(C)(=O)=O)c1 | -0.8 | 0.2 | 20.4 | 0.9 | 11.4
C[C@H]1CN([C@@H](C)CO)C(=O)CCCn2cc(nn2)CO[C@@H]1CN(C)C(=O)Nc1ccccc1C(F)(F)F | · | · | -4.2 | · | ·
Cc1nc(-c2ccc(S(=O)(=O)Oc3ccc(Cl)cc3Cl)s2)cs1 | -2.8 | 3.8 | 17.2 | · | ·
O=C1C(C=Nc2ccc(F)cc2)=C(O)c2ccccc21 | 0.6 | 21.5 | 56.6* | 0.2 | 77.0*
Cc1c(P(=S)(c2ccccc2)c2ccccc2)[n+]2ccccc2n1C/C=C/c1ccccc1 | · | · | 77.7* | · | ·
Cc1nnc(NC(=O)c2nc(S(=O)(=O)Cc3ccccc3)ncc2Cl)s1 | 5.0 | · | 82.9* | · | ·
CCCc1cc(=O)n2[nH]c(-c3ccc(Cl)cc3)cc2n1 | -2.1 | · | 0.3 | · | ·
Clc1ccc(OCc2nn3c(C4CCCCC4)nnc3s2)cc1 | -3.9 | 6.8 | 57.3* | 1.1 | -7.3
CCN1CCN(C2=C(NS(=O)(=O)c3ccc(C)cc3)C(=O)c3ccccc3C2=O)CC1 | 0.1 | · | 52.0* | · | ·
CC(C)N1CCN(Cc2ccc(OC3CCCC3)cc2)CC1CCO (stereo not drawn) | 7.0 | · | 3.8 | · | ·
O=C(c1cc(-c2ccc(Cl)c(Cl)c2)on1)N1CCCCCC1 | -1.5 | · | 6.2 | · | ·
COc1ccc(Oc2c(Cl)cnn(-c3ccc(C)cc3)c2=O)cc1 | 0.8 | 15.8 | 60.8* | 1.1 | -6.4

Bioassay records: PubChem BioAssay, several laboratories
